STAT1 activator – activators of IFN-gamma induced STAT1 signaling; NIH 3T3 STAT1-luciferase reporter, luminescence; 100% = IFN-gamma alone, no compound; activation (% of control), % at 5.5 µM; 2.6% of 200,000 active; AID 932;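 active means activation above the screen-wide mean activation plus 3 SD, cut at about 130% in these data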
STAT3 act – STAT3 signaling activation | U3A cells, IL-6 STAT3-luciferase reporter, luminescence; 100% = signal with IL-6 EC80 alone | activation (% of control), % at 5.6 µM | 0.91% of 190,000 active;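 active means activation above the screen-wide mean of compound activation plus 3 SD, cut at about 130% in these data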
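Assay system – human STAT1-deficient U3A cells with stable STAT3-luciferase reporter · Also added – IL-6 (33 ng/mL) · Schedule – compound 1 h, then IL-6 6 h at 37 °C · Technique – reporter luminescence signal · Evaluation – % activation versus median of IL-6-stimulated wells · Benchmarks – IL-6-only wells as 100% reference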
NF-kB expr up – NF-kB expression increase, human neuronal cells; NF-kB reporter expression; stronger effect = higher value; 1.6% of 190,000 active; fold change at 12.5 µM; in the data active means fold change above about 3.3
STAT3 inh-1 – reduces IL-6 driven STAT3 reporter signal; AID 862; U3A cells, IL-6 STAT3-luciferase reporter, luminescence; host cell line lacks STAT1; inhibition, % at 5.5 µM; 0.89% of 190,000 active;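 active means inhibition above the mean inhibition across all screened compounds plus 3 SD, cut at about 44% in these data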
APP 5'UTR act – activates APP 5'UTR luciferase reporter. activation, % at 2 µM. 1% of 190,000 active. SH-SY5Y APP 5'UTR luciferase reporter, luminescence; zero percent = DMSO vehicle wells;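 active means activation above a set limit, based on mean plus 3 SD of controls, cut at about 140% in these data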
STAT1 inh – reduces IFN-gamma driven STAT1 reporter signal; inhibition, % at 5.5 µM; 0.35% of 200,000 active; NIH 3T3 STAT1-luciferase reporter, luminescence;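 active means inhibition above a set limit, the mean inhibition across all tested compounds plus 3 SD, cut at about 34% in these data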
STAT3 inh-2 – confirmation of STAT3 signaling inhibitors; shares compounds with STAT3 inh-1; U3A cells, IL-6 STAT3 luciferase reporter, luminescence; cell line lacks STAT1; AID 1265; 45% of 1,200 active; inhibition, % at 5.7 µM;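 active means inhibition above the hit cutoff computed for the primary STAT3 screen, cut at about 44% in these data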
NFkB inh 2 – NF-kappaB inhibition in STAT3 inhibitor counter-screen. shares compounds with STAT3 inh-1. HEK293T NF-kB luciferase reporter, TNF-alpha induced. inhibition, % at 5.7 µM. 36% of 1,200 active;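 active means inhibition above the mean of solvent-only control wells plus 3 SD, cutoff set per campaign, cut at about 13% in these data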
STAT1 inh 2 – inhibits STAT1, counter-screen to STAT3 inhibitors; inhibition, % at 5.7 µM; shares compounds with STAT3 inh-1; 27% of 1,200 active; NIH 3T3 STAT1-luciferase reporter, IFN-gamma induced, luminescence;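 active means inhibition above the mean plus 3 SD of solvent-only control wells, limit set per screening run, cut at about 16% in these data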
Numbers stand for hits; - = inactive; . = no result given. An excerpt weighted towards active compounds, which were near 5.1% of everything screened.

SMILES | STAT1 activator | STAT3 act | NF-kB expr up | STAT3 inh-1 | APP 5'UTR act | STAT1 inh | STAT3 inh-2 | NFkB inh 2 | STAT1 inh 2
Cc1ccc(OCC(=O)c2cc(C)n(-c3ccccc3)c2C)c([N+](=O)[O-])n1 | - | - | - | 60.6 | - | - | 44.6 | 14.7 | -
O=[N+]([O-])c1ccc2nc(-c3ccc(OC(F)F)cc3)cn2c1 | - | - | 3.5 | 65.7 | - | - | - | - | -
CCOc1ccc(C(=O)NCc2cccs2)cc1 | - | - | - | - | . | - | . | . | .
CC(NC(=O)COC(=O)c1ccc(N(C)C)cc1)c1ccccc1 (centres undefined) | - | - | - | - | - | - | . | . | .
O=C(Nc1ccc(Br)cc1)c1ccc(N2C(=O)C3CC=C(Cl)CC3C2=O)cc1 (centres undefined) | - | - | - | 47 | - | - | - | - | -
Cn1c(=O)n(C)c2cc(NS(=O)(=O)c3ccc4c(c3)CCCC4)ccc21 | - | - | - | 53 | - | - | - | - | 20
CCOC(=O)N1CCN(C(=O)C2CCCN(Cc3nc(-c4ccc(Cl)cc4)oc3C)C2)CC1 (centres undefined) | - | - | - | 74 | - | - | 60 | 23 | -
N/C(=N\OC(=O)C(c1ccccc1)c1ccccc1)c1ccccn1 | - | - | - | - | - | - | . | . | .
CCC(=O)NC(Nc1ccccn1)(C(=O)OC)C(F)(F)F (centres undefined) | - | - | - | - | - | - | . | . | .
CCOCCCNC(=O)c1ccc2c(c1)OCO2 | - | - | - | - | - | - | . | . | .
COc1cc(-c2nnc(COC(=O)CSc3cc(C)c4ccccc4n3)o2)cc(OC)c1OC | - | - | - | - | - | - | . | . | .
CC(C)(C)C1CCc2c(sc(NC(=O)CSc3ncn[nH]3)c2C#N)C1 (centres undefined) | - | - | - | - | - | - | . | . | .
COc1cccc(/C=C/C(=O)Nc2ccc3c(c2)OCCO3)c1OC | - | - | 8.6 | 66 | 205 | - | - | - | -
Cc1ccc2nc(-c3ccc(N4C(=O)CC(N5CCCC(C)C5)C4=O)cc3)sc2c1 (centres undefined) | - | - | - | - | - | - | . | . | .
COC(=O)c1ccc(-c2nc3cc(N)ccc3o2)cc1 | - | - | - | 59 | - | - | - | - | -
CCc1ccc(NC(=O)c2cc(C)on2)cc1 | - | - | 5.8 | 49 | 200 | - | - | - | -
O=C(NCC1OCCCN1S(=O)(=O)c1cc(F)ccc1F)C(=O)NC1CCCCC1 (centres undefined) | - | - | - | - | - | - | . | . | .
Fc1ccc(NC(=S)Nc2ccc(Cl)cc2Cl)cc1 | - | - | - | 44.5 | - | - | - | - | -
CCOC(=O)c1oc2ccc(S(=O)(=O)Nc3ccc4c(c3)n(C)c(=O)n4C)cc2c1C | - | - | - | 60 | - | - | 57 | - | -
O=C(N/N=C/c1ccsc1)c1ccc2ccccc2n1 | - | - | - | - | - | - | . | . | .
O=S(=O)(c1ccccc1)N1CCC(O)(CSc2ccc(Cl)cc2)CC1 | - | - | - | 76 | - | - | 47 | 17 | -
NC(=O)C[n+]1cccc2ccccc21 | - | - | - | - | - | - | . | . | .
Cc1ccc(-c2csc(NC(=O)C3CCN(S(=O)(=O)c4cccs4)CC3)n2)cc1 | - | - | - | 79.4 | - | - | 83.7 | 32.9 | 17.2
O=C(NCc1ccco1)c1cc2ccc(O)cc2oc1=O | - | - | - | - | - | - | . | . | .
Cc1ccc(NC2=Nc3ccccc3CC2)cc1 | - | - | 3.73 | 44.4 | 179.3 | - | - | - | -
SMILES | STAT1 activator | STAT3 act | NF-kB expr up | STAT3 inh-1 | APP 5'UTR act | STAT1 inh | STAT3 inh-2 | NFkB inh 2 | STAT1 inh 2
CCOC(=O)c1cnn(-c2ccccc2)c1-n1cccc1C(=O)C(=O)Nc1ccccc1C(F)(F)F | - | - | - | - | - | - | . | . | .
COc1ccc(CN(C)Cc2nc(Cc3cccc(F)c3)no2)c2cccnc12 | - | - | - | 61 | - | - | 62 | 19 | 26
COc1ccc(C(CC(=O)Nc2cc(OC)cc(OC)c2)n2cccc2)cc1 (centres undefined) | - | - | - | - | - | - | . | . | .
O=C(NCc1ccc(F)cc1)C1CCC(=O)N1C1CCCCC1 (centres undefined) | - | - | - | 45 | - | - | - | - | -
COc1ccc(-n2c(-c3ccc(Cl)cc3)c[n+]3c2CCc2ccccc2-3)cc1 | - | - | - | 63.0 | - | - | 50.0 | - | 20.1
CCCCCCn1c2c(c(=N)c3c1CCC3)CCC2 | - | - | - | 81 | - | - | 82 | 35 | 27
CC(=O)NCC(=O)OCC(=O)c1ccc(Cl)cc1 | - | - | - | - | - | - | . | . | .
Clc1c(CSc2nc3ccccc3o2)nc2ccccn12 | 137 | - | 5.5 | 45 | 172 | - | - | - | -
N=c1c2c(n(Cc3ccc(Cl)c(Cl)c3)c3c1CCC3)CCCC2 | - | - | - | 61 | - | - | - | - | 25
O=C(NNc1cccc(Cl)c1)c1cccnc1Cl | - | - | - | - | - | - | . | . | .
Cc1nn(-c2ccccc2)c2sc(C(=O)O)cc12 | - | - | - | - | - | - | . | . | .
Cc1csc(NC(=O)Cc2nn(C)c(=O)c3ccccc23)n1 | - | - | - | 54.2 | - | - | 59.8 | 17.7 | 20.8
COc1ccc(CCNc2cc(N3CCN(C(=O)c4ccccc4F)CC3)ccc2[N+](=O)[O-])cc1OC | - | - | - | 69 | - | - | 84 | 37 | 19
O=C(Nc1cccc(NC(=O)c2cccs2)c1)c1ccco1 | - | - | - | - | - | - | . | . | .
O=C(CSc1ccc(-c2ccco2)nn1)NCc1ccccc1 | - | - | - | - | - | - | . | . | .
O=C(COc1ccc(Br)cc1)N(CCO)CCO | - | - | - | - | - | - | . | . | .
COc1ccc(-c2noc(CCCC(=O)O)n2)cc1 | - | - | - | 56.9 | - | - | 44.9 | 29.8 | -
CN(C)S(=O)(=O)Oc1cccc(C(=O)Nc2ccccc2Cl)c1 | - | - | - | - | - | - | . | . | .
O=C(Nc1ccccc1)Nc1ncc([N+](=O)[O-])s1 | - | - | 4.09 | 54.4 | - | - | - | - | -
COc1ccc(CC(=O)Nc2cccc(S(=O)(=O)N3CCCCCC3)c2)cc1OC | - | - | - | 74 | - | - | 75 | 27 | 19
C=CCn1c(C)cc(C(=O)CSc2nc3ccccc3[nH]2)c1C | - | - | - | 99 | - | - | 61 | 15 | -
COc1ccc(-n2c(-c3ccc(Br)cc3)c[n+]3c2SC(C)C3)cc1 (centres undefined) | - | - | - | 45.9 | - | - | - | - | 22.2
COc1ccnc(Oc2ccccc2)c1C(=O)N/C=N/OCc1ccccc1F | - | - | - | - | - | - | . | . | .

Bioassay records (PubChem BioAssay)
